The target of assay [1] is T1, Protein-glutamine gamma-glutamyltransferase (Homo sapiens, UniProt P21980).
T1 sequence (P21980 whole entry): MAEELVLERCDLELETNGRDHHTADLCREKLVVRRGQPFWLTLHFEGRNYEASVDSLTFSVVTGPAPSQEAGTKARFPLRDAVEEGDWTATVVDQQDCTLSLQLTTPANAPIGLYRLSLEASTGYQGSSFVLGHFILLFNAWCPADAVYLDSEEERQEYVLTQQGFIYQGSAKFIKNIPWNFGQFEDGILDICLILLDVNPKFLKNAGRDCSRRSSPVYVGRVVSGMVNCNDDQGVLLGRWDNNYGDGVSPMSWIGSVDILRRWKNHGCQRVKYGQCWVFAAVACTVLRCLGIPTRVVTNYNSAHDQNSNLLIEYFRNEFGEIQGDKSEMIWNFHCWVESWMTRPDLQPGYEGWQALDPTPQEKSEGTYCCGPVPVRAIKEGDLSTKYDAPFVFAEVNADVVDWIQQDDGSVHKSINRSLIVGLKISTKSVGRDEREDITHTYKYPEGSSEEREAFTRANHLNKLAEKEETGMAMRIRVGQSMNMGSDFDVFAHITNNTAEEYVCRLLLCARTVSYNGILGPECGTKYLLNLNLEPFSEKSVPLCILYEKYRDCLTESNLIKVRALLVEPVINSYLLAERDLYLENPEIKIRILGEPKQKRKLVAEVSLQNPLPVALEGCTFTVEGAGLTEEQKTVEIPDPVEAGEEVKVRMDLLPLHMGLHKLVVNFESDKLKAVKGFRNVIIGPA
As to the kind of experiment: Inhibition of recombinant human TG2 expressed in Escherichia coli assessed as inhibition constant using Cbz-Glu(gamma-p-nitrophenyl ester)Gly (AL5) as substrate by colorimetric assay. In outline:
(§1)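 Kitz–Wilson conditions, triplicate, 25 °C: 50 mM MOPS pH 6.9, 7.5 mM CaCl2, 100 μM AL5, inhibitor 0.5–900 μM (varies by inhibitor), DMSO ≤5% v/v final; started with 5 mU/mL TG2; p-nitrophenolate read at 405 nm for 20 min. Mono-exponential fits give kobs; kobs vs [I] fitted to saturation model with α = 1+[S]/KM (KM 10 μM), giving kinact and KI; double reciprocal if unsaturated.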

Assay [2] has as its target T2, Protein-glutamine gamma-glutamyltransferase (Homo sapiens) (UniProt P21980).
T2 sequence (whole entry): T1 sequence (P21980 whole entry)
As to the kind of experiment: Inhibition of recombinant human TG2 expressed in Escherichia coli assessed as Kinact using Cbz-Glu(gamma-p-nitrophenyl ester)Gly (AL5) as substrate by colorimetric assay. The gist of the method:
as §1

Assay [3] deals with T2, Protein-glutamine gamma-glutamyltransferase (Homo sapiens). Nature of the assay: Inhibition of recombinant human TG2 expressed in Escherichia coli assessed as Kinact/Ki ratio using Cbz-Glu(gamma-p-nitrophenyl ester)Gly (AL5) as substrate by colorimetric assay. The gist of the method:
as §1

Assay [4] has the same target. As to the kind of experiment: Inhibition of GTP binding to recombinant human TG2 expressed in Escherichia coli incubated for 30 mins by GTP-gamma-S BODIPY assay.

Calls of active or inactive are those of the source. No cut-off for these calls is given here.

Regarding `C=CC(=O)NCCCC(=O)N1CCN(C(=O)c2cccc3ccccc23)CC1`, the inhibition constant Ki in assay [1] was found to be 134 µM. Moreover, in assay [2], the Kinact came out at 0.45 min⁻¹. Further, the Ratio in assay [3] is 3.3 10^3/M/min.

In the case of `C=CC(=O)NCCCC(=O)N1CCN(S(=O)(=O)c2cccc3c(N(C)C)cccc23)CC1`, the inhibition constant (Ki) in assay [1] stood at 74.2 µM. Also, the Kinact in assay [2] came out at 0.54 min⁻¹. In addition, in assay [3], the Ratio is 7.3 10^3/M/min.

For `C=CC(=O)NCCCCC(=O)N1CCN(S(=O)(=O)c2cccc3c(N(C)C)cccc23)CC1`, the Ki in assay [1] came to 42 µM. In addition, the Kinact in assay [2] came out at 0.55 min⁻¹. Besides, in assay [3], the Ratio is 13.1 10^3/M/min.

`C=CC(=O)NCCCCC(=O)N1CCN(C(=O)C23CC4CC(CC(C4)C2)C3)CC1`: in assay [1], the Ki was determined as 4.5 µM. The Kinact in assay [2] came to 0.19 min⁻¹. The Ratio in assay [3] was 41.9 10^3/M/min.

Take `C=CC(=O)NCC(=O)N1CCN(S(=O)(=O)c2cccc3ccccc23)CC1`: in assay [1], the Ki amounted to 6.51 µM. The inhibition entry in assay [4] is “Active”. Moreover, the Kinact in assay [2] was 0.7 min⁻¹. Besides, the Ratio in assay [3] is 108 10^3/M/min.

Take `C=CC(=O)NCCCCC(=O)N1CCN(C(=O)c2cccc3ccccc23)CC1`: the Ki in assay [1] is 142 µM. Besides, in assay [2], the Kinact worked out at 0.44 min⁻¹. The Ratio in assay [3] is 3.1 10^3/M/min.

For the compound `C=CC(=O)NCC(=O)N1CCN(S(=O)(=O)c2cccc3c(N(C)C)cccc23)CC1`, the inhibition constant (Ki) in assay [1] was 1.49 µM. Also, in assay [4], the inhibition entry is “Active”. In addition, the Kinact in assay [2] stood at 2.25 min⁻¹. In addition, in assay [3], the Ratio is 1510 10^3/M/min.

Turning to `C=CC(=O)NCCCCCC(=O)N1CCN(C(=O)C23CC4CC(CC(C4)C2)C3)CC1`, the inhibition constant Ki in assay [1] was 38 µM. The Kinact in assay [2] is 0.36 min⁻¹. For the same compound, the Ratio in assay [3] is 9.5 10^3/M/min.

Consider `C=CC(=O)NCCC(=O)N1CCN(C(=O)c2cccc3ccccc23)CC1`, for which, in assay [1], the inhibition constant (Ki) amounted to 51.6 µM. In addition, the Kinact in assay [2] stood at 0.13 min⁻¹. Further, the Ratio in assay [3] is 2.4 10^3/M/min.

For the compound `C=CC(=O)NCCCCCC(=O)N1CCN(S(=O)(=O)c2cccc3c(N(C)C)cccc23)CC1`, in assay [1], the Ki worked out at 27.4 µM. Further, the Kinact in assay [2] was 0.23 min⁻¹. Further, in assay [3], the Ratio was 8.6 10^3/M/min.

Take `C=CC(=O)NCC(=O)N1CCN(C(=O)C23CC4CC(CC(C4)C2)C3)CC1`: in assay [1], the Ki came out at 3.2 µM. For the same compound, the inhibition entry in assay [4] was “Active”. For the same compound, the Kinact in assay [2] stood at 1.34 min⁻¹. Also, the Ratio in assay [3] is 412 10^3/M/min.

On to `C=CC(=O)NCC(=O)N1CCN(C(=O)c2cccc3ccccc23)CC1`, for which, in assay [1], the Ki was determined as 25 µM. Moreover, the inhibition result in assay [4] is “Active”. Moreover, in assay [2], the Kinact is 0.69 min⁻¹. In addition, in assay [3], the Ratio was 27.5 10^3/M/min.

As for `C=CC(=O)NCCCCCC(=O)N1CCN(C(=O)c2cccc3ccccc23)CC1`, in assay [1], the Ki worked out at 109 µM. Moreover, the Kinact in assay [2] is 0.46 min⁻¹. Besides, the Ratio in assay [3] is 4.2 10^3/M/min.

Take `C=CC(=O)NCCC(=O)N1CCN(S(=O)(=O)c2cccc3c(N(C)C)cccc23)CC1`: in assay [1], the inhibition constant (Ki) worked out at 64.5 µM. Besides, the Kinact in assay [2] stood at 0.25 min⁻¹. The Ratio in assay [3] is 3.9 10^3/M/min.

For the origin of these results see ChEMBL document CHEMBL5104118, “Structure-activity relationships of hydrophobic alkyl acrylamides as tissue transglutaminase inhibitors” (RSC Med Chem, 2022).
